Compound activity: PubChem, several laboratories
LEDGF integ inh: blocks HIV-1 LEDGF/p75-dependent DNA integration; 370,000 compounds, 0.64% hits; inhibition, % at 3.7 µM; TR-FRET IN-LEDGF/p75 DNA integration, Eu/Cy5; AID 743269;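 active = inhibition above the screen-wide mean plus 3 SD, cut at about 13% in these data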;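 also: signal is the Cy5 over europium emission ratio at 671 and 618 nm; 0% = plate median of compound wells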
ARFGAP1 inhibitor: inhibitors of rat ARFGAP1. Q62848. Arfgap1-stimulated ARF1 GTP hydrolysis, GDP FP detection. inhibition, % at 16.5 µM. 360,000 compounds, 0.26% hits. AID 651572;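 active = inhibition above a per-plate limit, mean inhibition of low control wells plus 3 SD, cut at about 25% in these data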;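 also: 0% = DMSO wells with enzyme and 100% = wells lacking Arfgap1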
Target sequence (Q62848 1-136 limits assumed): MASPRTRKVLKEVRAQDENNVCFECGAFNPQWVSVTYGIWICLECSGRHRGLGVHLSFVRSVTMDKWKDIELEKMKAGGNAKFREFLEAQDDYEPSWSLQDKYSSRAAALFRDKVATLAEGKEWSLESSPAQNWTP
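Material: rat Arfgap1 catalytic domain, aa 1-136; also added: human ARF1(Δ1-17)-GTP substrate; compound dosing: one concentration, 16.5 µM, DMSO 1.26%; incubation: GTP hydrolysis reaction 2 h at 25 °C; measured by: Tracer-displacement fluorescence polarization with EDTA stop, 620/688 nm; evaluation: % inhibition from polarization; repeats: one replicate per compound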
Casp6 inh: blocks human caspase-6 cleavage activity; inhibition, % at 12.5 µM; P55212; purified caspase-6, Z-VEID-R110 cleavage fluorescence; 350,000 compounds, 0.53% hits;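 active = mean inhibition across replicates at least about 35%, with every replicate also reaching that limit, limit read from the data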;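 also: 0% = median of neutral control wells and 100% = no fluorescence left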
TDP2 absorb: TDP2 (human) inhibition, absorbance primary screen. recombinant TDP2, T5PNP hydrolysis, p-nitrophenol absorbance 415 nm. O95551. inhibition, % at 12.8 µM. 370,000 compounds, 0.34% hits;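 active = inhibition above the mean of all tested compounds plus 3 SD, set per campaign, cut at about 25% in these data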;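 also: 0% = DMSO with enzyme and 100% = buffer with substrate but no TDP2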
Target sequence (O95551 whole entry, looked up): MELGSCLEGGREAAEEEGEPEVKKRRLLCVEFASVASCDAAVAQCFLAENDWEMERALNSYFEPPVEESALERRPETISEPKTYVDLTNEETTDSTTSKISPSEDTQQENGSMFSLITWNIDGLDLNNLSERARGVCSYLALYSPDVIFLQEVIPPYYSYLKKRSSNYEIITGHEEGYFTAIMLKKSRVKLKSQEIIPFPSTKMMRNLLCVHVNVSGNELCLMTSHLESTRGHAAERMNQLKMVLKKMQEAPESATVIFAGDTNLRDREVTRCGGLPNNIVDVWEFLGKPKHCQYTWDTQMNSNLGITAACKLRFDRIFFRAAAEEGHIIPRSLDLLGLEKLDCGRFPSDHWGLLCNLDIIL
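Test system: Human TDP2 enzyme | Reagent: 5 mM T5PNP | Compound dosing: 12.8 µM single point, 1% DMSO | Incubation: Enzyme reaction with compound for 2 h at 37 °C | Technique: p-Nitrophenol epi absorbance | Read-out: % inhibition relative to enzyme-containing and enzyme-free wells | Benchmarks: High control without enzyme, low control DMSO plus TDP2 | Replicates: Singlicate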
ASAP1 inh: blocks human ASAP1-stimulated Arf1 GTP hydrolysis. Q9ULH1. GDP FP detection. inhibition, % at 16.5 µM. 360,000 compounds, 0.19% hits. AID 624377; in the data active = inhibition above about 25%;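 also: 0% = vehicle with enzyme and substrate and 100% = no enzyme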
An asterisk follows results filed as active; x = no result shown. Shown are actives, neighbours in structure and some others; about 1.3% of the full set was active somewhere.

SMILES	LEDGF integ inh	ARFGAP1 inhibitor	Casp6 inh	TDP2 absorb	ASAP1 inh
COc1ccc2c(-c3ccc(SC)cc3)c(-c3ccc(S(C)(=O)=O)cc3)sc2c1	-2	-10	1	4	-8
Cc1ccc(OCCCCN2CCCCC2)cc1	0	-4	0	-11	5
Cc1ccc(C(=O)NCc2nnc(SCC(=O)Nc3sc4c(c3C#N)CCCC4)n2C)cc1	0	25*	x	1	1
CCN(CC)CC#CC(C)(C)OC(C)=O	-3	-12	x	0	6
O=c1c2ccccc2nc(/C=C/c2cccnc2)n1Cc1ccccc1	10	-3	46*	6	2
Clc1nccc(NCc2ccccc2)n1	6	3	-1	-24	4
Cc1cc(Cl)ccc1OCC(=O)OCC(=O)NCCNC(=O)COC(=O)COc1ccc(Cl)cc1C	20*	-3	-5	-3	2
COC(=O)c1ccc(NCc2c(O)ccc(O)c2Br)cc1Cl	15*	18	3	-22	13
COc1ccccc1NC(=O)COC(=O)c1cc(C)oc1C	0	12	2	-3	0
Cc1cccc(N2CCN(C(=O)CCS(=O)(=O)c3ccc(Br)cc3)CC2C)c1 (stereo unspecified)	3	-12	67*	12	-1
Cc1cc(C)cc(-n2cccc2/C=C2/C(=N)N3C(=NC2=O)SN=C3S(C)(=O)=O)c1	-1	-16	37*	-7	-4
CC(OC(=O)C1CC(=O)N(Cc2ccccc2)C1)C(=O)Nc1cccc(C#N)c1 (stereo unspecified)	-6	14	3	-1	-1
CC(N)C(=O)NC(C(=O)NC(C)C(=O)Nc1cccc2ccccc12)C(C)C (stereo unspecified)	4	18	45*	7	10
O=c1c2ccccc2nc(SCc2ccccc2F)n1C1CCCC1	0	5	38*	6	0
CCOC(=O)COc1ccc(Br)cc1/C=C\c1[nH]c(=O)[nH]c(=O)c1[N+](=O)[O-]	-4	4	56*	-58	5
CO[C@@H]1CN(C)C(=O)c2cc(NC(=O)C3CCOCC3)ccc2OC[C@H](C)N(C)C[C@@H]1C	x	x	2	x	x
N#Cc1c(SCC(=O)Nc2ccc(C(F)(F)F)cc2)sc2c(O)cc(=O)[nH]c12	4	5	41*	3	1
CN(CC(=O)Nc1ccc(OC(F)(F)F)cc1)C(=O)c1ccccc1SCC(=O)N1CCCC1	2	-7	81*	4	-7
c1ccc(CSc2nnc(-c3c[nH]c4ccccc34)o2)cc1	0	10	x	8	8
CC1(OC(=O)CCc2ccccc2)C(=O)C=C2C=C(c3ccc(C#N)cc3)N(Cc3ccco3)C=C2C1=O (stereo unspecified)	17*	7	x	-18	-5
COc1cccc(N(CC(=O)NC2CCCC2)C(=O)CCC(=O)Nc2nccs2)c1	-5	-4	1	-4	10
Cc1[nH]n(-c2ccccc2)c(=O)c1/C=N/O	4	-1	0	15	-11
CCCNC(=O)Nc1ccc2c(c1)OC[C@@H](C)N(Cc1ccccc1)C[C@H](C)[C@@H](OC)CN(C)C2=O	x	x	-3	x	x
CCc1nnc(NC(=O)CSc2ccc(-c3ccco3)nn2)s1	0	-2	3	4	2
Nc1cc2nsnc2cc1Br	48*	22	x	92*	-6
SMILES	LEDGF integ inh	ARFGAP1 inhibitor	Casp6 inh	TDP2 absorb	ASAP1 inh
O=C(C[C@@H]1C[C@H]2c3cc(NC(=O)Nc4ccccc4F)ccc3O[C@H]2[C@H](CO)O1)NC1CCCC1	x	x	99*	x	x
O=C(O)CN1C(=O)C=CC1=O	5	9	36*	-9	-1
O=C1C(SCCO)=C(SCCO)C(=O)c2ccccc21	29*	-5	6	78*	19
CC1=NN(c2ccc(C(=O)O)cc2)C(=O)CC1	3	-8	-6	-2	3
NS(=O)(=O)c1ccc(N=Nc2ccc(O)c3ncccc23)cc1	-16	9	51*	-19	4
Cc1ccc(Nc2c([N+](=O)[O-])ccc3nonc23)c(C)c1	-2	-3	-3	6	-7
CC1(Oc2cnc(Cl)c3ccccc23)CCN(Cc2ccc(OC(F)(F)F)cc2)C1 (stereo unspecified)	-3	6	46*	-2	6
CCCCOc1ccc(NC(=O)C(=O)NCCC2=CCCCC2)cc1	3	-1	x	2	7
CC(C)NC(=O)Nc1ccc2c(c1)C(=O)N([C@H](C)CO)C[C@H](C)[C@@H](CN(C)S(=O)(=O)c1ccccc1)OCCCC[C@H](C)O2	x	x	40*	x	x
COC(=O)[C@]1(C)CCC[C@@]2(C)C3CC[C@@]4(C)C[C@]3(CCC21)CC4=NO (stereo partly specified)	2	-6	x	-4	2
COc1cccc(NC(=O)CSc2nnc3ccc(-c4ccccn4)nn23)c1	0	-15	1	12	-6
COCCNC(=S)N1CCC(C(=O)c2ccc(Cl)cc2)CC1	-1	-9	-2	3	-8
CC1CCC2(CC1)NC(=O)N(CC(=O)Nc1sc3c(c1C(N)=O)CCC3)C2=O (stereo unspecified)	9	-12	42*	-5	-4
CC(C)C(OC(=O)C1=Cc2ccccc2OC1)C(=O)NCC1CCCO1 (stereo unspecified)	9	-9	47*	2	2
O=C1CC(=O)NC(SCC(=O)Nc2ccccc2[N+](=O)[O-])=N1	8	-5	41*	18	-4
CN1C(=O)c2cc(NC(=O)Cc3cccs3)ccc2OC[C@@H]2O[C@@H](CC(=O)NCCc3ccncc3)CC[C@@H]21	x	x	69*	x	x
CCOc1ccc(-n2ccnc(SCC(=O)NCCc3ccccc3)c2=O)cc1	1	-10	4	-2	-6
O=C1C2CC=CCC2C(=O)N1CC1CCCO1 (stereo unspecified)	3	2	x	-6	3
O=C(NC1CCCCC1)C(c1cccs1)N(CC1CCCO1)C(=O)c1csnn1 (stereo unspecified)	2	8	x	-10	-7
CC(=O)NN1C(=O)/C(=C\c2ccc(Br)o2)SC1=S	10	1	51*	5	-10
CCCN1CCCc2cc(CN)ccc21	35*	-13	x	66*	-14
COC(=O)c1ccc(NC(=O)CCS(=O)(=O)c2ccc(Br)s2)cc1	-3	-4	x	-5	-7
C#CCN(C[C@@H]1[C@@H](OC(=O)NCc2ccc(OC)c(OC)c2)[C@@H](OC(=O)NCc2ccc(OC)c(OC)c2)CN(C(=O)OC(C)C)N1C(=O)OC(C)C)S(=O)(=O)c1ccc(C)cc1	52*	-4	-4	-1	4
CCOc1ccc2c(c1)C(NC(C)=O)C(=O)N2CCN1CCOCC1 (stereo unspecified)	7	-16	55*	15	-2
